Data set [1] can be described thus: Drug uptake in tumor of athymic mouse xenografted with human MCF7 cells at 100 mg/kg, po after 4 hrs. It counts as ADME, organism-based, Neoplasm. Conditions: read-out: Drug uptake. Details: dose 100 mg/kg, route oral.
Data set [2] in a line: Plasma concentration in athymic mouse plasma xenografted with human MCF7 cells at 100 mg/kg, po after 4 hrs. It is filed as ADME, organism-based. The arrangement: dose 100 mg/kg, route oral. An outline of the steps:
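MCF-7 cells (5 × 10^6 in 50% cold HBSS/50% growth-factor-reduced Matrigel) implanted subcutaneously in the hindflank of 5−8-week-old female nude mice. When tumors reached 40−150 mg, mice received a single oral dose. Plasma exposure was measured after dosing, and scheduled takedown was at 4 h.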
(In xenograft studies the graft and the host belong to different species.)

The test system of data set [3] is Mus musculus. The data set can be described thus: In vivo inhibition of mTORC1-mediated phosphorylation of 4EBP1 at ([…]) in human MCF7 cells xenografted into athymic nude mouse at 100 mg/kg, po after 4 hrs by Western blotting analysis relative to control. It counts as functional. The note with it: MCF7, 4 h. The gist of the method: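 MCF-7 cells (DMEM, 10% FBS) were implanted subcutaneously at 5 × 10^6 cells in 50% cold HBSS/50% growth-factor-reduced matrigel into the hindflank of 5−8 week old female nude mice. At tumor size 40−150 mg, mice received a single oral dose of 100 mg/kg. Tumor lysates were pooled per group. Phospho-AKT (S473, T308), p70S6K (T389), S6 (S240/244) and 4E-BP1 (T37/46) were measured by Western blot normalized to α-tubulin.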

In data set [4] the test system is Mus musculus. The data set can be described thus: In vivo inhibition of mTOR1-mediated phosphorylation of p70S6K at […] in human MCF7 cells xenografted into athymic nude mouse at 100 mg/kg, po after 8 hrs by Western blotting analysis relative to control. It is filed as functional. Conditions: MCF7, 8 h.
Data set [5] in a line: Drug uptake in tumor of athymic mouse xenografted with human PC3 cells at 100 mg/kg, po after 24 hrs. It is filed as ADME, organism-based, Neoplasm, PC-3. The arrangement: dose 100 mg/kg, route oral. Conditions: read-out: Drug uptake. An outline of the steps: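 PC-3 cells (3 × 10⁶, passages 10–14, in ice-cold HBSS) were implanted sc in 5–8 week old male nude mice. Tumors of 200–500 mg received a single oral 100 mg/kg dose. Plasma and tumor were collected at 1, 4, 8, 16, 24 and 32 h and homogenized in buffer. Lysates were pooled per group (n = 5), and phospho-proteins were measured by Western blot normalized to α-tubulin.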

Data set [6] deals with Heat shock protein HSP 90-beta (Homo sapiens, UniProt P08238). The data set can be described thus: Inhibition of HSP90 (unknown origin).
Data set [7] deals with Vascular endothelial growth factor receptor 1 (Homo sapiens, UniProt P17948). Kind of data set: Inhibition of FLT1 (unknown origin).
Data set [8] deals with ALK tyrosine kinase receptor (Homo sapiens, UniProt Q9UM73). Kind of data set: Inhibition of ALK (unknown origin).
Data set [9] has as its target Phosphatidylinositol 4,5-bisphosphate 3-kinase catalytic subunit beta isoform (Homo sapiens, UniProt P42338). Kind of data set: Inhibition of PI3Kbeta (unknown origin).
A short description of data set [10]: Half life in Beagle dog at 3 mg/kg, iv. The arrangement: dose 3 mg/kg, route intravenous. Conditions: in vivo. It is filed as ADME, organism-based, Canis lupus familiaris. An outline of the steps:
(§1)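 Single-dose PK: female athymic nude mice (10 mg/kg), female CD rats and male beagle dogs (3 mg/kg), male cynomolgus monkeys (3 mg/kg), given iv and by oral gavage. Solution in EPW (5% ethanol/45% PEG400/water), with 1:2 HCl (m/m) for mouse, rat and dog and 1:1.5 HCl (m/m) for monkey. Plasma levels followed over 24 h.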

Data set [11] is described as follows: Cmax in cynomolgus monkey at 3 mg/kg, iv. It is filed as ADME, organism-based, Macaca fascicularis. The arrangement: dose 3 mg/kg, route intravenous. Conditions: in vivo. The gist of the method:
as §1

The nature of data set [12]: Drug uptake in tumor of athymic mouse xenografted with human MCF7 cells at 100 mg/kg, po after 24 hrs. It counts as ADME, organism-based, Neoplasm. The arrangement: dose 100 mg/kg, route oral. The note with it: in vivo, BLD = below limit of detection.
In the next data set the test system is MCF7. Kind of data set: Antitumor activity against human MCF7 cells xenografted in athymic nude mouse at 50 mg/kg, po qd for 14 days relative to control. It is filed as functional. The gist of the method: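 Female athymic nude (NCr) mice, 5–8 weeks old, bearing subcutaneous MCF-7 tumors staged at 100–200 mg. Compound given orally qd for 14 days at 50 or 100 mg/kg as a solution/fine suspension in water with a 1:1 molar ratio of 1 N HCl. Caliper tumor mass = length × width²/2, measured twice weekly; body mass recorded daily.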

Data set [13] is described as follows: Drug uptake in tumor of athymic mouse xenografted with human MCF7 cells at 100 mg/kg, po after 32 hrs. It counts as ADME, organism-based, Neoplasm. Details: dose 100 mg/kg, route oral. The note with it: read-out: Drug uptake.
A short description of data set [14]: Plasma protein binding in mouse at 5 uM. Conditions: read-out: PPB (converted). It counts as ADME, cell-free.
The nature of data set [15]: Metabolic stability in human liver microsomes after 30 mins. It counts as ADME, Microsome. Conditions: read-out: Stability.
A further data set concerns the target T1, Cytochrome P450 2C8 (Homo sapiens, UniProt P10632).
T1 sequence (P10632 whole entry): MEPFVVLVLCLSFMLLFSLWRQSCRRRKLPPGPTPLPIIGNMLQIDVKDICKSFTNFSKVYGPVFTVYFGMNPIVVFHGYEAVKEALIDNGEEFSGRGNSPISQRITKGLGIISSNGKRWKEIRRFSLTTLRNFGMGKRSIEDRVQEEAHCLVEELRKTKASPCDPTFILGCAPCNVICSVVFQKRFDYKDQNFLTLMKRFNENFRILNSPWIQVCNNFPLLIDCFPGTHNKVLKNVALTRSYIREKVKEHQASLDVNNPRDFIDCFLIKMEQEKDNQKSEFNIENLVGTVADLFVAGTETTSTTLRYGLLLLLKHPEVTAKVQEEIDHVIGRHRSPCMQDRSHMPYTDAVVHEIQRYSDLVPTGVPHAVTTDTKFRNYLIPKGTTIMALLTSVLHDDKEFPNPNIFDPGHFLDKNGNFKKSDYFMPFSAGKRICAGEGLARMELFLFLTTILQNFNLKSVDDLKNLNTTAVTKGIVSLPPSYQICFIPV
The data set can be described thus: Inhibition of CYP2C8 (unknown origin). It counts as ADME.

Data set [16] concerns Mus musculus. The data set can be described thus: In vivo inhibition of mTORC1-mediated phosphorylation of pS6 at (serine 240/244) in human PC3 cells xenografted into athymic nude mouse at 100 mg/kg, po after 1 hr by Western blotting analysis relative to control. It counts as functional. Conditions: PC-3, 1 h. An outline of the steps: (§2)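 PC-3 cells grown in DMEM with 20% FBS were implanted subcutaneously at 3 × 10^6 cells in ice-cold HBSS into the hindflank of 5−8 week old male nude mice. At tumor size 200−500 mg, mice received a single oral dose of 100 mg/kg. Plasma and tumors were collected at 1, 4, 8, 16, 24 and 32 h. Tumor lysates from each group (n = 5) were pooled. Phospho-proteins were quantified by Western blot and normalized to α-tubulin.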

Data set [17] concerns Mus musculus. The data set can be described thus: In vivo inhibition of mTORC1-mediated phosphorylation of p70S6K at […] in human PC3 cells xenografted into athymic nude mouse at 100 mg/kg, po after 16 hrs by Western blotting analysis relative to control. It is filed as functional. The note with it: PC-3, 16 h. An outline of the steps:
as §2

Data set [18] concerns Mus musculus. The data set can be described thus: In vivo inhibition of mTORC2-mediated phosphorylation of AKT at serine 473 in human PC3 cells xenografted into athymic nude mouse at 100 mg/kg, po after 16 hrs by Western blotting analysis relative to control. It counts as functional. Conditions: PC-3, 16 h. The gist of the method:
as §2

The target in data set [19] is ATP-dependent translocase ABCB1 (Homo sapiens, UniProt P08183). The data set can be described thus: Activity at P-glycoprotein (unknown origin).
Sequence of ATP-dependent translocase ABCB1 (P08183 whole entry): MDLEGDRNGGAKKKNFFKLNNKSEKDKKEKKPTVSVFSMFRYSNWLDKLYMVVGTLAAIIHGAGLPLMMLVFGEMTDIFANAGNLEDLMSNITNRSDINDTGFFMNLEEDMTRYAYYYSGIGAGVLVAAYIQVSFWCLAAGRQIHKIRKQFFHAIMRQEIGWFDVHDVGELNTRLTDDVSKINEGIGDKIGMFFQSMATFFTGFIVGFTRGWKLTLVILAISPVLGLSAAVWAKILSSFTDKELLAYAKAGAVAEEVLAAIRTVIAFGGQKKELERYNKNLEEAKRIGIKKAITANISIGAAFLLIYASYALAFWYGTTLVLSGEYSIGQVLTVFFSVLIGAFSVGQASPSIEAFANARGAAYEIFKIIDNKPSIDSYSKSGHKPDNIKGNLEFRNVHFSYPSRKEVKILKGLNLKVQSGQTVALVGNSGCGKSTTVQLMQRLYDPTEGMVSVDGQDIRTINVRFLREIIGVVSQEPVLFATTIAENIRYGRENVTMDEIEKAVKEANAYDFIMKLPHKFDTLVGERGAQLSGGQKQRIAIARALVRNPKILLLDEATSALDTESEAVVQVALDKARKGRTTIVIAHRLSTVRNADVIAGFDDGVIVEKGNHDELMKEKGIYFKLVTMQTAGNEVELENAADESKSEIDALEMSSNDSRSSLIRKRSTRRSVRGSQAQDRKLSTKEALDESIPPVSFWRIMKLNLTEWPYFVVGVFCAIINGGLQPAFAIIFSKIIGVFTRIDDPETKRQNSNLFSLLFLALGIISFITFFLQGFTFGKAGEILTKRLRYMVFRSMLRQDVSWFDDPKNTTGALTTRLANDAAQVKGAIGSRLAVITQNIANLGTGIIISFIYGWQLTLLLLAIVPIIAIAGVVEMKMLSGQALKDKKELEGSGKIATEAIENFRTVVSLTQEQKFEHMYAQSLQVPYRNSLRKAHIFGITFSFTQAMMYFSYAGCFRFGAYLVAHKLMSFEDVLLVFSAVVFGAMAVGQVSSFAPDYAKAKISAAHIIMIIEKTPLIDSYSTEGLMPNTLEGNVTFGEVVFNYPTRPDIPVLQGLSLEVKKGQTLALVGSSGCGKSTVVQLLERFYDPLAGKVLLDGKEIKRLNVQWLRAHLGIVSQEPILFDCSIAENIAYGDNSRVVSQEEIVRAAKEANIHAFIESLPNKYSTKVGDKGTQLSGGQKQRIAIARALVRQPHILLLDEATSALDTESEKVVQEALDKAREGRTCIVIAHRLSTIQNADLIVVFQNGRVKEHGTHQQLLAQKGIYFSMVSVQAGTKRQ

Sequence of Vascular endothelial growth factor receptor 1 (P17948 whole entry): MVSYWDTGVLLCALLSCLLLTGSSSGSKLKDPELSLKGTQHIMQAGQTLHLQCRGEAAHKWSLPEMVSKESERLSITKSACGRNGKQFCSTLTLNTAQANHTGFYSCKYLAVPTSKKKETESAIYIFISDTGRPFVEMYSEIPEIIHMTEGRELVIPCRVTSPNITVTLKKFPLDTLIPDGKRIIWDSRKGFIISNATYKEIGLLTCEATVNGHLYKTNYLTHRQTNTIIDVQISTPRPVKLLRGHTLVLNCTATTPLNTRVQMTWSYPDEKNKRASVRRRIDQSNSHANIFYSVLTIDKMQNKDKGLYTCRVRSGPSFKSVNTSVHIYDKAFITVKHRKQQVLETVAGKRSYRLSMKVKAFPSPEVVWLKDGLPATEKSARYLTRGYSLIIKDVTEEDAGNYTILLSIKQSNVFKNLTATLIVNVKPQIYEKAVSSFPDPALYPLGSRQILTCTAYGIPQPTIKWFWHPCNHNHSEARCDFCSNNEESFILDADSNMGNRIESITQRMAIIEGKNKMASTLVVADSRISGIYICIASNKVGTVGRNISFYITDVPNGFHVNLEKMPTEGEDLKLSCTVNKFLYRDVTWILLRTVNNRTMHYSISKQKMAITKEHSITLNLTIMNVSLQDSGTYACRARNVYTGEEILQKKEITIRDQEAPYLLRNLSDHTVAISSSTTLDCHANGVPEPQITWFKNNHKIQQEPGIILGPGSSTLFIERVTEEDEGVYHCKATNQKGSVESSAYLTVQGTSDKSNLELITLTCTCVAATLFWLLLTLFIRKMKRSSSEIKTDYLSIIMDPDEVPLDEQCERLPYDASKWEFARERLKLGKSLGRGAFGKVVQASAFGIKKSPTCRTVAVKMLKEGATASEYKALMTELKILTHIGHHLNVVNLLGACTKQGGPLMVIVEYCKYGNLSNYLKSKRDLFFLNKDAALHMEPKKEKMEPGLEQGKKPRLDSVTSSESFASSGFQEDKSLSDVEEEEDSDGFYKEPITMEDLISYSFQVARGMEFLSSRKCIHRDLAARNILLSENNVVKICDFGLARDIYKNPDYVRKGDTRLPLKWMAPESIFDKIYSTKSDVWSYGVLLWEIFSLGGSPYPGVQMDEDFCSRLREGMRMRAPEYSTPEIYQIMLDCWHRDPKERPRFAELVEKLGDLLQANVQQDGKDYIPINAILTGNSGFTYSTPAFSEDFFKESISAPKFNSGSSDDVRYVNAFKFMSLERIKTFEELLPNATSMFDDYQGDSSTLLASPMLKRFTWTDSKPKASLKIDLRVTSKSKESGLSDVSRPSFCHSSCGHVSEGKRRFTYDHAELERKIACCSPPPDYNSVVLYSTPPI
Sequence of ALK tyrosine kinase receptor (Q9UM73 whole entry, canonical isoform): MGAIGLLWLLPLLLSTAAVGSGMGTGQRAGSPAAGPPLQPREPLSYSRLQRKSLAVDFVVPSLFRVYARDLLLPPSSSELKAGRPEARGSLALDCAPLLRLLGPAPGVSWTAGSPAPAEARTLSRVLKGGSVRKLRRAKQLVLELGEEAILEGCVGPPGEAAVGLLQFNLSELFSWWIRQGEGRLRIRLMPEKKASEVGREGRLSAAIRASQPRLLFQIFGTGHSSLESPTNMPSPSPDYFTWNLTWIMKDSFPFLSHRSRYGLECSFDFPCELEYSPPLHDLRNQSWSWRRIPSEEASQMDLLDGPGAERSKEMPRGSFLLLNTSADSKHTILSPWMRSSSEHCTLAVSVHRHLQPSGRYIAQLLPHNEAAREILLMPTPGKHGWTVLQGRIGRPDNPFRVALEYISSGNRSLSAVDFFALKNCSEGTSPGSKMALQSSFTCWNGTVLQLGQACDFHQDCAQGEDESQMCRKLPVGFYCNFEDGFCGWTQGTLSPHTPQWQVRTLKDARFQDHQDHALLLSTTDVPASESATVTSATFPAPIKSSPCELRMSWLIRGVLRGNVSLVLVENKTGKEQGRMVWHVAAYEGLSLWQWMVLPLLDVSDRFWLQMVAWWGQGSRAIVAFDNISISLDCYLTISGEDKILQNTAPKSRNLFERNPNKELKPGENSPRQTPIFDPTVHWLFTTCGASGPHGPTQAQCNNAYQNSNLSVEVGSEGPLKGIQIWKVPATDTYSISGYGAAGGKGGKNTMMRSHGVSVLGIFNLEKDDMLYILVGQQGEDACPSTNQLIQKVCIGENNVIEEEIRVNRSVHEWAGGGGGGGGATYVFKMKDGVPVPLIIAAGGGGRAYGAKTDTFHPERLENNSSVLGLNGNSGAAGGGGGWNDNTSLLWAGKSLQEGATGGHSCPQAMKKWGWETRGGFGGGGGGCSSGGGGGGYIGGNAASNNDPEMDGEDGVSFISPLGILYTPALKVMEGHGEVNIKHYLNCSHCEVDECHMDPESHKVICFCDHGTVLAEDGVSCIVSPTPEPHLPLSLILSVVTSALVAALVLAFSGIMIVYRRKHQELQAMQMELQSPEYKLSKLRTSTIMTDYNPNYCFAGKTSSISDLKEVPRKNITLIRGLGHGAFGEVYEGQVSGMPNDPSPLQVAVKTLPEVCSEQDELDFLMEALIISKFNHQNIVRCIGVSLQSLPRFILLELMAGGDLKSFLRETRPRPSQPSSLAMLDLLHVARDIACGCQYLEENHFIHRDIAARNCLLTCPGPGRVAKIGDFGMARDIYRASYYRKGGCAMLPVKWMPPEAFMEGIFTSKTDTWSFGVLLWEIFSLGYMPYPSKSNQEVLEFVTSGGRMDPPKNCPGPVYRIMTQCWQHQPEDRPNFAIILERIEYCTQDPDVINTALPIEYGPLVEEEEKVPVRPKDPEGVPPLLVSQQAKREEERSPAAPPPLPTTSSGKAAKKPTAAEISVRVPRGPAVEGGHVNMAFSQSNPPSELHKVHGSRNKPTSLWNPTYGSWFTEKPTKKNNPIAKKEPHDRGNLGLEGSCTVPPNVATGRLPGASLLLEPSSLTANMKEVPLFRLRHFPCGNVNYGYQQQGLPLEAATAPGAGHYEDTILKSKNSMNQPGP
Sequence of Heat shock protein HSP 90-beta (P08238 whole entry): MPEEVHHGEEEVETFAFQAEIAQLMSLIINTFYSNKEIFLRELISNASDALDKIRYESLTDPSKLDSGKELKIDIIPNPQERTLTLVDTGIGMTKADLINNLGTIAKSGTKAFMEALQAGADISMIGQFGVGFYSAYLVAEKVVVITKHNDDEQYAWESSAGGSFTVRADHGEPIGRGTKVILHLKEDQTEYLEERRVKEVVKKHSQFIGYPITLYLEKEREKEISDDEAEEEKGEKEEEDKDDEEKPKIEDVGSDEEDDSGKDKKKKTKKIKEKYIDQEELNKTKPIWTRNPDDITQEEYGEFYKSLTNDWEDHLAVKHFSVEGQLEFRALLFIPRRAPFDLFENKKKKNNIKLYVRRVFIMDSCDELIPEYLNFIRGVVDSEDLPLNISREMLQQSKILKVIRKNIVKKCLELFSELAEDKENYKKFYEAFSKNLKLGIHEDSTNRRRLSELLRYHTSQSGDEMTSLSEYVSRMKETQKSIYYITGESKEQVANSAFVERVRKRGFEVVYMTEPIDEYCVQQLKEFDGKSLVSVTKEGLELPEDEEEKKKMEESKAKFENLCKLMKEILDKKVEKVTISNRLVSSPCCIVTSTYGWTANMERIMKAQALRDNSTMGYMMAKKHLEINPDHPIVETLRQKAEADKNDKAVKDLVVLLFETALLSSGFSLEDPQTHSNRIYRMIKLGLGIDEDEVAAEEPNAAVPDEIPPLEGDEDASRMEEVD

On to `Cc1c(C(=O)N2CCOc3ccc(-c4ccc(N)nc4)cc3C2)ccc(S(C)(=O)=O)c1F`, for which the concentration at 4 h in data set [1] is 35900 nM; in [2] it was 30100 nM. For the same molecule, the inhibition in vivo at 100 mg/kg came out at 85% in the data set with Mus musculus [3]; 81% in the data set with Mus musculus [4]; 88% in the data set with Mus musculus [16]; 66% with Mus musculus [17]; 55% in the data set with Mus musculus [18]. Further, the concentration at 24 h in data set [5] was determined as 110 nM. The half-inhibitory concentration (IC50) was over 3.5 µM in data set [6], over 3.5 µM in data set [7], over 3.5 µM in data set [8] and over 5 µM in data set [9]. The half-life in data set [10] was 6.11 h. Moreover, the Cmax in data set [11] was determined as 950 nM. In addition, in data set [12], the Drug uptake result is “BLD”. Further, the Activity is 22% with MCF7 and over 20 µM in data set [19]. For the same molecule, the concentration at 32 h in [13] is 100 nM. For the same molecule, in data set [14], the fraction unbound at 5 µM is 0.16. Besides, the remaining at 0.5 h in data set [15] is 93%. Further, at Cytochrome P450 2C8, the INH is over 20 µM.

One may read the inhibition in vivo as the percentage by which the read-out fell short of the control. Broadly, the IC50 is the midpoint of a concentration-inhibition curve. The term half-life denotes the time needed for the level to fall by half in the phase considered. For orientation: Cmax means the highest concentration seen after dosing.

Values taken from ChEMBL document CHEMBL2331117 (J Med Chem, 2013).
